According to ChEMBL document CHEMBL2057101, “Fluorocyclines. 2. Optimization of the C-9 side-chain for antibacterial activity and oral efficacy” (J Med Chem, 2012):
≈ marks a conversion by molar mass, not a printed value.

Experiments:
Type in all cases: functional
[1] = test system: Staphylococcus aureus; experiment: Antibacterial activity against tetracycline-susceptible Staphylococcus aureus ATCC 13709 Smith isolate SA100
Summary of the method: (§1)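 Broth microdilution MIC following CLSI methods in cation-adjusted Mueller Hinton broth, prepared fresh and held at 4 °C before testing. Defibrinated horse blood added to the medium where appropriate. Runs accepted when quality control ranges for comparator antibiotics and ATCC QC strains were met.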

[2] = test system: Klebsiella pneumoniae; experiment: Antibacterial activity against Klebsiella pneumoniae ATCC 13883
Summary of the method: (§2)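 MIC by broth microdilution in liquid medium per CLSI, in cation-adjusted Mueller Hinton broth made fresh and held at 4 °C before testing. Horse blood (defibrinated) added to the medium where appropriate. Runs were accepted only when the comparator antibiotics and ATCC QC strains fell within their recommended ranges.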

[3] = test system: Staphylococcus aureus; experiment: Antibacterial activity against tetracycline-resistant Staphylococcus aureus isolate SA161 expressing TetM gene; summary of the method: as §1
[4] = test system: Streptococcus pneumoniae; experiment: Antibacterial activity against Streptococcus pneumoniae ATCC 49619 isolate 106; summary of the method: as §2
[5] = test system: Streptococcus pneumoniae; experiment: Antibacterial activity against tetracycline-resistant Streptococcus pneumoniae isolate 160 expressing tetM gene
[6] = test system: Escherichia coli; experiment: Antibacterial activity against Escherichia coli ATCC 25922 isolate 107; summary of the method: as §2
[7] = test system: Escherichia coli; experiment: Antibacterial activity against Escherichia coli isolate EC155 expressing tetA gene; summary of the method: as §2
[8] = test system: Staphylococcus aureus; experiment: Antibacterial activity against tetracycline-resistant Staphylococcus aureus isolate SA158 expressing TetK gene

CN(C)[C@@H]1C(O)=C(C(N)=O)C(=O)[C@@]2(O)C(O)=C3C(=O)c4c(O)c(NC(=O)CNC(C)(C)C)cc(F)c4C[C@H]3C[C@@H]12
MIC [1]: 0.25 µg/mL (≈ 0.446 µM)
MIC [2]: 1 µg/mL (≈ 1.78 µM)
MIC [3]: 0.25 µg/mL (≈ 0.446 µM)
MIC [4]: 0.016 µg/mL (≈ 0.0285 µM)
MIC [5]: 0.016 µg/mL (≈ 0.0285 µM)
MIC [6]: 0.25 µg/mL (≈ 0.446 µM)
MIC [7]: 2 µg/mL (≈ 3.57 µM)
MIC [8]: 0.063 µg/mL (≈ 0.112 µM)

CN(C)[C@@H]1C(O)=C(C(N)=O)C(=O)[C@@]2(O)C(O)=C3C(=O)c4c(O)c(NC(=O)[C@H]5CCCN5C)cc(F)c4C[C@H]3C[C@@H]12
MIC [1]: 2 µg/mL (≈ 3.58 µM)
MIC [2]: 4 µg/mL (≈ 7.16 µM)
MIC [3]: 2 µg/mL (≈ 3.58 µM)
MIC [4]: 0.25 µg/mL (≈ 0.448 µM)
MIC [5]: 0.25 µg/mL (≈ 0.448 µM)
MIC [6]: 2 µg/mL (≈ 3.58 µM)
MIC [7]: 16 µg/mL (≈ 28.6 µM)
MIC [8]: 2 µg/mL (≈ 3.58 µM)

CC(C)N1CCC[C@H]1C(=O)Nc1cc(F)c2c(c1O)C(=O)C1=C(O)[C@]3(O)C(=O)C(C(N)=O)=C(O)[C@@H](N(C)C)[C@@H]3C[C@@H]1C2
MIC [1]: 0.5 µg/mL (≈ 0.852 µM)
MIC [3]: 1 µg/mL (≈ 1.7 µM)
MIC [4]: ≤ 0.016 µg/mL
MIC [5]: ≤ 0.016 µg/mL
MIC [6]: 2 µg/mL (≈ 3.41 µM)
MIC [7]: 8 µg/mL (≈ 13.6 µM)
MIC [8]: 0.25 µg/mL (≈ 0.426 µM)

CN(C)[C@@H]1C(O)=C(C(N)=O)C(=O)[C@@]2(O)C(O)=C3C(=O)c4c(O)c(NC(=O)[C@@H]5C[C@@H](F)CN5C)cc(F)c4C[C@H]3C[C@@H]12
MIC [1]: 0.5 µg/mL (≈ 0.867 µM)
MIC [2]: 8 µg/mL (≈ 13.9 µM)
MIC [3]: 2 µg/mL (≈ 3.47 µM)
MIC [4]: 0.063 µg/mL (≈ 0.109 µM)
MIC [5]: 0.063 µg/mL (≈ 0.109 µM)
MIC [6]: 4 µg/mL (≈ 6.94 µM)
MIC [7]: > 32 µg/mL
MIC [8]: 1 µg/mL (≈ 1.73 µM)

CN(C)[C@@H]1C(O)=C(C(N)=O)C(=O)[C@@]2(O)C(O)=C3C(=O)c4c(O)c(NC(=O)[C@@H]5CC(F)(F)CN5C)cc(F)c4C[C@H]3C[C@@H]12
MIC [1]: 1 µg/mL (≈ 1.68 µM)
MIC [2]: > 32 µg/mL
MIC [3]: 1 µg/mL (≈ 1.68 µM)
MIC [4]: 0.5 µg/mL (≈ 0.841 µM)
MIC [5]: 0.5 µg/mL (≈ 0.841 µM)
MIC [6]: > 32 µg/mL
MIC [7]: > 32 µg/mL
MIC [8]: 1 µg/mL (≈ 1.68 µM)

CN(C)[C@@H]1C(O)=C(C(N)=O)C(=O)[C@@]2(O)C(O)=C3C(=O)c4c(O)c(NC(=O)[C@@H]5CCCCN5)cc(F)c4C[C@H]3C[C@@H]12
MIC [1]: 0.5 µg/mL (≈ 0.895 µM)
MIC [2]: 2 µg/mL (≈ 3.58 µM)
MIC [3]: 1 µg/mL (≈ 1.79 µM)
MIC [4]: 0.031 µg/mL (≈ 0.0555 µM)
MIC [5]: 0.063 µg/mL (≈ 0.113 µM)
MIC [6]: 0.5 µg/mL (≈ 0.895 µM)
MIC [7]: 8 µg/mL (≈ 14.3 µM)
MIC [8]: 0.25 µg/mL (≈ 0.448 µM)

CN(C)[C@@H]1C(O)=C(C(N)=O)C(=O)[C@@]2(O)C(O)=C3C(=O)c4c(O)c(NC(=O)[C@@H]5CCCCN5C)cc(F)c4C[C@H]3C[C@@H]12
MIC [1]: 2 µg/mL (≈ 3.49 µM)
MIC [2]: 2 µg/mL (≈ 3.49 µM)
MIC [3]: 8 µg/mL (≈ 14 µM)
MIC [4]: 0.13 µg/mL (≈ 0.227 µM)
MIC [5]: 0.25 µg/mL (≈ 0.437 µM)
MIC [6]: 0.5 µg/mL (≈ 0.873 µM)
MIC [7]: > 32 µg/mL
MIC [8]: 1 µg/mL (≈ 1.75 µM)

CN(C)[C@@H]1C(O)=C(C(N)=O)C(=O)[C@@]2(O)C(O)=C3C(=O)c4c(O)c(NC(=O)[C@H]5CCCCN5)cc(F)c4C[C@H]3C[C@@H]12
MIC [1]: 2 µg/mL (≈ 3.58 µM)
MIC [2]: 16 µg/mL (≈ 28.6 µM)
MIC [3]: 2 µg/mL (≈ 3.58 µM)
MIC [4]: 0.5 µg/mL (≈ 0.895 µM)
MIC [5]: 0.5 µg/mL (≈ 0.895 µM)
MIC [6]: 4 µg/mL (≈ 7.16 µM)
MIC [7]: > 32 µg/mL
MIC [8]: 2 µg/mL (≈ 3.58 µM)

CN(C)[C@@H]1C(O)=C(C(N)=O)C(=O)[C@@]2(O)C(O)=C3C(=O)c4c(O)c(NC(=O)c5cccn5C)cc(F)c4C[C@H]3C[C@@H]12
MIC [1]: 0.25 µg/mL (≈ 0.451 µM)
MIC [2]: > 32 µg/mL
MIC [3]: 0.5 µg/mL (≈ 0.902 µM)
MIC [4]: 8 µg/mL (≈ 14.4 µM)
MIC [5]: 8 µg/mL (≈ 14.4 µM)
MIC [6]: > 32 µg/mL
MIC [7]: > 32 µg/mL
MIC [8]: 0.5 µg/mL (≈ 0.902 µM)

CN(C)c1cc(F)c2c(c1O)C(=O)C1=C(O)[C@]3(O)C(=O)C(C(N)=O)=C(O)[C@@H](N(C)C)[C@@H]3C[C@@H]1C2
MIC [1]: 1 µg/mL (≈ 2.1 µM)
MIC [2]: 8 µg/mL (≈ 16.8 µM)
MIC [3]: 4 µg/mL (≈ 8.41 µM)
MIC [4]: 0.25 µg/mL (≈ 0.526 µM)
MIC [5]: 4 µg/mL (≈ 8.41 µM)
MIC [6]: 4 µg/mL (≈ 8.41 µM)
MIC [7]: 32 µg/mL (≈ 67.3 µM)
MIC [8]: 4 µg/mL (≈ 8.41 µM)

Cc1cc(C(=O)Nc2cc(F)c3c(c2O)C(=O)C2=C(O)[C@]4(O)C(=O)C(C(N)=O)=C(O)[C@@H](N(C)C)[C@@H]4C[C@@H]2C3)no1
MIC [1]: 0.25 µg/mL (≈ 0.449 µM)
MIC [2]: > 32 µg/mL
MIC [3]: 0.5 µg/mL (≈ 0.898 µM)
MIC [4]: 2 µg/mL (≈ 3.59 µM)
MIC [5]: 2 µg/mL (≈ 3.59 µM)
MIC [6]: > 32 µg/mL
MIC [7]: > 32 µg/mL
MIC [8]: 0.5 µg/mL (≈ 0.898 µM)

CN(C)[C@@H]1C(O)=C(C(N)=O)C(=O)[C@@]2(O)C(O)=C3C(=O)c4c(O)c(NC(=O)c5ccn(C)n5)cc(F)c4C[C@H]3C[C@@H]12
MIC [1]: 0.5 µg/mL (≈ 0.9 µM)
MIC [2]: > 32 µg/mL
MIC [3]: 0.5 µg/mL (≈ 0.9 µM)
MIC [4]: 1 µg/mL (≈ 1.8 µM)
MIC [5]: 2 µg/mL (≈ 3.6 µM)
MIC [6]: > 32 µg/mL
MIC [7]: > 32 µg/mL
MIC [8]: 1 µg/mL (≈ 1.8 µM)

CN(C)[C@@H]1C(O)=C(C(N)=O)C(=O)[C@@]2(O)C(O)=C3C(=O)c4c(O)c(NC(=O)[C@@H]5CCN5)cc(F)c4C[C@H]3C[C@@H]12
MIC [1]: 0.25 µg/mL (≈ 0.471 µM)
MIC [2]: 1 µg/mL (≈ 1.88 µM)
MIC [3]: 0.13 µg/mL (≈ 0.245 µM)
MIC [4]: 0.16 µg/mL (≈ 0.302 µM)
MIC [5]: 0.031 µg/mL (≈ 0.0584 µM)
MIC [6]: 0.25 µg/mL (≈ 0.471 µM)
MIC [7]: 16 µg/mL (≈ 30.2 µM)
MIC [8]: 0.5 µg/mL (≈ 0.942 µM)
